{"source": "ChEMBL document CHEMBL4513216", "about": "“Probing the Open Global Health Chemical Diversity Library for Multistage-Active Starting Points for Next-Generation Antimalarials” (ACS Infect Dis, 2020)", "data": [{"assay": "Toxicity liver stage against HepG2, at 10uM", "format": "cell-based", "design": "test concentration 10 uM, cell line HepG2-A16-CD81EGFP", "conditions": "human, HepG2-A16-CD81EGFP cells; read-out: INHIBITION", "procedure,_shortened": "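Uninfected HepG2-A16-CD81EGFP cells, 3 × 10^3 per well, 1536-well, plated on prespotted compound at 10 μM final, parasite-free screening media added to match infected plates; puromycin 10 μM positive, DMSO 0.5% negative; run in parallel with 48 h PbLuc assay at 37 °C, 5% CO2; viability by CellTiter-Glo luminescence, normalized to controls.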", "units": {"cytotoxicity at 10 µM": "%"}, "values": [{"smiles": "CC(C)CNC[C@H]1O[C@H](Cc2cc(-c3ccccn3)on2)CC[C@@H]1O", "cytotoxicity at 10 µM": -0.238}, {"smiles": "CC(C)(C)CC(=O)N1CC[C@H]2CC(=O)N(CCc3c[nH]cn3)CC[C@H]2C1", "cytotoxicity at 10 µM": -3.97}, {"smiles": "O=C(NCC1CC1)c1cc2c(s1)CCN2C(=O)c1ccc(F)cc1", "cytotoxicity at 10 µM": 2.55}, {"smiles": "CN(Cc1cccnc1)Cc1cn2c(n1)CN(C1CCOCC1)CC2", "cytotoxicity at 10 µM": 8.94}, {"smiles": "CN(C)CCN1CCOCC2(CCCN(C(=O)c3cccc(O)c3)C2)C1", "note": "(stereo not given)", "cytotoxicity at 10 µM": 11.7}, {"smiles": "c1ccc(CO[C@H]2CO[C@@]3(CCCN(Cc4ccncc4)C3)C2)nc1", "cytotoxicity at 10 µM": 1.44}, {"smiles": "Cn1cc(C[C@H]2[C@H](O)CCN2C(=O)C2CCOCC2)cn1", "cytotoxicity at 10 µM": 13}, {"smiles": "Cc1n[nH]c2c1C(c1ccc(O)c(Cl)c1)SCC(=O)N2", "note": "(stereo not given)", "cytotoxicity at 10 µM": 10.4}, {"smiles": "CN(C(=O)Cn1nc(-c2cccs2)ccc1=O)C1CCS(=O)(=O)C1", "note": "(stereo not given)", "cytotoxicity at 10 µM": 7.36}, {"smiles": "O=C(Cn1cc(I)cn1)Nc1cccnc1", "cytotoxicity at 10 µM": -2.59}, {"smiles": "O=C(O)CCCC(=O)Nc1cnn(COc2ccc(F)cc2Cl)c1", "cytotoxicity at 10 µM": 8.69}, {"smiles": "O=S1(=O)NC(C2CCCN(S(=O)(=O)N3CCCC3)C2)=Nc2ccccc21", "note": "(stereo not given)", "cytotoxicity at 10 µM": 2.17}, {"smiles": "COc1ccccc1C1(CNC(=O)NCc2noc(C)n2)CC1", "cytotoxicity at 10 µM": -0.343}, {"smiles": "CC1CCC(O)(CSc2nnnn2C)CC1", "note": "(stereo not given)", "cytotoxicity at 10 µM": -8.03}, {"smiles": "CCn1cnnc1CNC(=O)N(C)Cc1cccc(Cl)c1Cl", "cytotoxicity at 10 µM": -16.2}, {"smiles": "Cc1cc(N2CCCC2)c(C#N)c(C)n1", "cytotoxicity at 10 µM": 10.4}, {"smiles": "CN(C)Cc1ccc(NC(=O)c2nccn3ccnc23)cc1", "cytotoxicity at 10 µM": -2.6}, {"smiles": "Cc1nccn1-c1ncccc1NC(=O)CCOCC(C)C", "cytotoxicity at 10 µM": -2.59}, {"smiles": "Cc1n[nH]cc1CNC1(Cc2ccc(Br)cc2)CCCCC1", "cytotoxicity at 10 µM": 14.1}, {"smiles": "CCc1nc(NS(=O)(=O)c2ccc(C)cc2Cl)no1", "cytotoxicity at 10 µM": -1.51}, {"smiles": "CC1(NC(=O)Cc2csc(C(C)(C)C)n2)CCS(=O)(=O)C1", "note": "(stereo not given)", "cytotoxicity at 10 µM": -4.17}, {"smiles": "CC1c2cccn2CCN1C(=O)CCCc1nc(-c2ccco2)no1", "note": "(stereo not given)", "cytotoxicity at 10 µM": 7.16}, {"smiles": "CN1C(=O)CC(C(=O)O)C12CCN(Cc1cc(F)ccc1Cl)CC2", "note": "(stereo not given)", "cytotoxicity at 10 µM": -0.309}, {"smiles": "CNS(=O)(=O)CCn1cc(-c2ccc(NC(C)=O)cc2)nn1", "cytotoxicity at 10 µM": -4.5}, {"smiles": "CN(Cc1cnc2ccccc2c1)C(=O)C(c1ccccc1F)N(C)C", "note": "(stereo not given)", "cytotoxicity at 10 µM": -6.88}, {"smiles": "CC(c1ccncn1)N(C)S(=O)(=O)NCc1ccccc1", "note": "(stereo not given)", "cytotoxicity at 10 µM": -81.5}, {"smiles": "Cc1cccc(CNC(=O)NCC2CCN(Cc3ncc[nH]3)C2)c1", "note": "(stereo not given)", "cytotoxicity at 10 µM": 1.86}, {"smiles": "CCc1cc(NCCNC(C)=O)nc(N2CCOCC2)n1", "cytotoxicity at 10 µM": 2.38}, {"smiles": "CCCNCC1(O)CCCN(Cc2cccc(C)c2)C1=O", "note": "(stereo not given)", "cytotoxicity at 10 µM": -19.7}, {"smiles": "O=C(CCn1cccn1)N1CCSCC1", "cytotoxicity at 10 µM": -5.92}, {"smiles": "Cn1cnc(S(=O)(=O)NCCCN2CCCC2=O)c1Cl", "cytotoxicity at 10 µM": -12.1}, {"smiles": "CCOc1ccnc(N2CCN(C(=O)c3ccn(C)c(=O)c3)CC2)n1", "cytotoxicity at 10 µM": -14.8}, {"smiles": "CC(C)n1cc(CN2CCCN(C(=O)CC3CCCCC3)CC2)cn1", "cytotoxicity at 10 µM": -10.8}, {"smiles": "CCc1nnc(CN2CCCC(c3cc(C(N)=O)[nH]n3)C2)o1", "note": "(stereo not given)", "cytotoxicity at 10 µM": -12.7}, {"smiles": "Cc1nnc(CN2CCN(CC(O)c3ccccc3)CC2)o1", "note": "(stereo not given)", "cytotoxicity at 10 µM": -18.9}, {"smiles": "Cc1nc(CN2CCOC(Cn3cccn3)C2)no1", "note": "(stereo not given)", "cytotoxicity at 10 µM": -11.6}, {"smiles": "Cc1nc(C2CCCN2CCCNS(C)(=O)=O)no1", "note": "(stereo not given)", "cytotoxicity at 10 µM": -8.6}, {"smiles": "CC(C)Oc1ncccc1CNC(=O)C1CCCN(C(=O)C2CC2)C1", "note": "(stereo not given)", "cytotoxicity at 10 µM": -8.57}, {"smiles": "Cc1cnn(CC2CCCN2Cc2nnsc2Cl)c1", "note": "(stereo not given)", "cytotoxicity at 10 µM": -8.72}, {"smiles": "O=C(CCc1nccs1)N1CCN(c2ccccc2F)CC1", "cytotoxicity at 10 µM": -9.42}, {"smiles": "Fc1cnc(N2CCO[C@H]3[C@H](OCCN4CCCC4)CC[C@@H]32)nc1", "cytotoxicity at 10 µM": 1.33}, {"smiles": "O=C(N[C@@H]1CN(c2ncccn2)C[C@@H]2CCCO[C@@H]21)c1cccnc1", "cytotoxicity at 10 µM": 11.4}, {"smiles": "CN(Cc1ccncc1)C1COC2(CCN(Cc3cccs3)CC2)C1", "note": "(stereo not given)", "cytotoxicity at 10 µM": -0.931}, {"smiles": "CN(C)S(=O)(=O)N1CCO[C@H]2[C@H](Oc3cccnc3)CC[C@@H]21", "cytotoxicity at 10 µM": 4.64}, {"smiles": "O=C(Nc1cccnc1)[C@H]1C[C@H]2OCC[C@H]2N(Cc2ccc(F)cc2)C1", "cytotoxicity at 10 µM": 0.592}]}]}
